Screens: PubChem BioAssay, several laboratories
Redox H2O2 prof: compounds producing H2O2 with reducing agent – biochemical, NIH compound library profiling, artefact control for MLSCN library redox annotation, primary screen; DTT-dependent redox cycling H2O2, phenol red/HRP absorbance; 100% = 100 µM peroxide control, 0% = buffer; activation, % at 10 µM; 200,000 compounds, 0.03% hits;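 active = activation of at least 50% relative to the plate's high and low controls in the primary single-dose screen; inactive = activation below 50%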;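 note: compound incubated with DTT at 0.8 mM final as the reducing agent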
Hep lipid drop: hepatic lipid droplet formation modulation; AML12 mouse hepatocytes, oleate lipid droplets, BODIPY imaging; inhibition, % at 6.5 µM; 240,000 compounds, 0.4% hits; AID 1656;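 active = lipid droplet intensity inhibited by at least 50%, with more than 500 cells counted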
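System: AML12 hepatocytes (mouse). Probe or stimulus: oleic acid at 100 µM to induce lipid droplet formation. Times: overnight treatment with compound plus oleate. Detection: Image-based BODIPY and DAPI two-channel analysis. Evaluation: percent inhibition of filter-corrected integrated lipid droplet intensity per well.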
L major viab: Leishmania major promastigote growth inhibition. Leishmania major promastigotes, resazurin fluorescence viability. inhibition, % at 10 µM. 200,000 compounds, 9% hits; in the data active = inhibition above about 50%;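 note: promastigotes grown with compound for 44 hours at 28 °C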
MPTP block: blocks calcium-induced mitochondrial swelling; isolated mouse mitochondria, Ca2+ swelling absorbance, 30 min; inhibition, % at 10 µM; 360,000 compounds, 1.4% hits;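 active = inhibition of 50% or more, scaled per plate between neutral and stimulator controls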;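 note: 0% = DMSO wells given calcium and 100% = 1 mM EGTA wells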
T cruzi inh: blocks replication of Trypanosoma cruzi. 300,000 compounds, 1.4% hits. T. cruzi beta-gal in NIH3T3, luminescence, 90 h. inhibition, % (no concentration beside the values);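 active = mean inhibition across valid replicates above about 55%, limit read from the data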;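 note: signal also drops with host cell toxicity which is not excluded here; 0% = plate median of DMSO wells and 100% = zero luminescence signal; higher percent means less beta-gal luminescence so fewer parasites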
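System – NIH/3T3 host cells with β-galactosidase reporter T. cruzi · Doses – single 50 nL compound addition per well in DMSO · Reagent – 5000 T. cruzi trypomastigotes/well · Medium – Low-serum DMEM with 2% FBS · Timing – ≥90 h infection period, 3 h prior cell attachment · Evaluation – parasite load inhibition, % · Technique – GalScreen luminescence, 60 min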
Rh123 counter: membrane potential counter-screen of mitochondrial pore inhibitors | inhibition, % at 10 µM | shares compounds with MPTP block | 5,000 compounds, 78% hits | isolated mitochondria, Rhodamine 123 fluorescence; in the data active = inhibition above about 22%;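 note: 0% = DMSO vehicle and 100% = positive control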
MPTP swell DR: dose response confirmation of mitochondrial permeability transition pore inhibitors | shares compounds with MPTP block | 780 compounds, 58% hits | AID 651561 | isolated mitochondria swelling, absorbance | IC50, µM; in the data active = IC50 below about 20 µM
MPTP counter DR: MPTP inhibitor counter-screen activity, dose response. shares compounds with MPTP block. isolated mitochondria counterscreen, fluorescence read-out. IC50, µM. 780 compounds, 49% hits; in the data active = IC50 below about 80 µM
Numbers without * were called inactive. Shown is part of a subset that was picked to be rich in hits.

How did Cc1c(Cl)cccc1NC(=S)NCc1ccccc1Cl do in these assays?
Redox H2O2 prof: -0.1; Hep lipid drop: -9.8; L major viab: 11.5; MPTP block: 84.2*; T cruzi inh: -1.4; Rh123 counter: 94.4*

How did Cc1nn(-c2ccccc2)c(N2CCCC2)c1/C=N/NC(=O)c1cc2ccccc2cc1O do in these assays?
Redox H2O2 prof: 0.7; Hep lipid drop: -5.5; L major viab: -9.0; MPTP block: 96.9*; T cruzi inh: -4.8; Rh123 counter: 69.8*

Results for CCn1c(Cc2ccccc2)nnc1SCC(=O)N1CCCC1=O ?
Hep lipid drop: 8.7; MPTP block: -0.9; T cruzi inh: -6.8

Results for COc1cccc(Cn2cnc3c(NS(=O)(=O)c4ccc(Cl)cc4Cl)c(C)c(C)cc32)c1 ?
Redox H2O2 prof: 1.7; L major viab: -1.3; MPTP block: -1.2; T cruzi inh: 29.9

Results for Cc1cccc(NC(=O)C(C)OC(=O)c2ccccc2NS(=O)(=O)c2cc(C)c(C)c([N+](=O)[O-])c2)c1 (stereo not drawn) ?
Redox H2O2 prof: 0.6; Hep lipid drop: -25.6; L major viab: 5.4; MPTP block: 93.1*; T cruzi inh: 3.7; Rh123 counter: 64.8*

How did CN(Cc1cccs1)c1ncnc2sccc12 do in these assays?
Redox H2O2 prof: 2.8; Hep lipid drop: -46.9; L major viab: -0.1; MPTP block: 57.0*; T cruzi inh: -25.9; Rh123 counter: 63.3*

What do the screens show for `CC(C)COc1ccc(CNC(=S)Nc2ccccc2)cc1Cl`?
Hep lipid drop: 1.0; MPTP block: 74.3*; T cruzi inh: 8.7; Rh123 counter: 86.0*

Results for COc1ccc(-c2[nH]c(-c3ccc4c(c3)OCO4)nc2-c2ccccc2)cc1 ?
Redox H2O2 prof: -6.5; L major viab: 64.8*; MPTP block: 95.1*; T cruzi inh: 46.9; Rh123 counter: 70.3*

How did C=CCNCCCOc1ccc(C)cc1Br do in these assays?
Redox H2O2 prof: -0.5; Hep lipid drop: -7.9; L major viab: 93.5*; MPTP block: 81.1*; T cruzi inh: 18.0; Rh123 counter: 1.8; MPTP swell DR: 15.5*; MPTP counter DR: >80

Results for CC(C)(C)c1ccc(S(=O)(=O)N2CCC(N3CCCCC3)CC2)cc1 ?
Hep lipid drop: 9.8; MPTP block: 71.2*; T cruzi inh: -31.2; Rh123 counter: 1.5; MPTP swell DR: inactive; MPTP counter DR: 27.2*

How did N#CCc1c(C#N)c(N)nc(N2CCCC(O)C2)c1C#N (stereo not drawn) do in these assays?
Redox H2O2 prof: -0.4; Hep lipid drop: 4.1; L major viab: -0.5; MPTP block: 0.9; T cruzi inh: -5.6

What do the screens show for `Cc1ccc(CC2CC(=O)N(CCc3ccccc3)C2=O)cc1` (stereo not drawn)?
Redox H2O2 prof: -0.1; Hep lipid drop: -3.6; L major viab: 0.4; MPTP block: -1.2; T cruzi inh: 3.4

Results for O=C(CN(Cc1cccs1)C(=O)CNS(=O)(=O)c1ccccc1)NC1CCCC1 ?
Redox H2O2 prof: 0.2; Hep lipid drop: -5.1; L major viab: -3.8; MPTP block: -2.3; T cruzi inh: 4.8

What do the screens show for `Cc1cnc(C(=O)OCC(=O)Nc2cc(-c3ccccc3)nn2-c2ccccc2)cn1`?
MPTP block: -0.4; T cruzi inh: -6.1

What do the screens show for `O=C1S/C(=C\c2ccc(O)c([N+](=O)[O-])c2)C(=O)N1Cc1cccc([N+](=O)[O-])c1`?
Redox H2O2 prof: 0.5; Hep lipid drop: -3.8; L major viab: -9.3; MPTP block: 99.8*; T cruzi inh: 9.8; Rh123 counter: 61.0*

Results for CSCCC(NC(=O)COc1ccccc1)C(=O)OC(C)C(=O)Nc1ccccc1C (stereo not drawn) ?
MPTP block: -0.3; T cruzi inh: -6.1

How did Nc1nc(-c2ccc(Cl)cc2)c(S(=O)(=O)c2ccccc2)s1 do in these assays?
Redox H2O2 prof: -1.4; Hep lipid drop: 4.2; L major viab: 5.8; MPTP block: 1.3; T cruzi inh: 9.8

Results for CCNC(=S)NNC(=O)c1cc(-c2ccccc2C)nc2ccccc12 ?
Redox H2O2 prof: -5.7; L major viab: 28.6; MPTP block: -0.2; T cruzi inh: 12.8

Results for S=C(NCCSCc1c(Cl)cccc1Cl)Nc1ccccc1 ?
Redox H2O2 prof: 1.8; L major viab: 17.0; MPTP block: 79.3*; T cruzi inh: 56.1*; Rh123 counter: 86.2*

How did CC1CCc2c(nc3sc4c(c3c2N)CCCC4)C1 (stereo not drawn) do in these assays?
Redox H2O2 prof: 2.3; Hep lipid drop: 0.6; L major viab: 97.4*; MPTP block: 76.1*; T cruzi inh: 37.5; Rh123 counter: 83.9*

Results for Cc1c(C(=O)NCc2ccccc2)sc(=O)n1Cc1ccccc1F ?
MPTP block: 0.5

Results for Cc1ccnc(NC(=O)c2ccc(Cl)c(NC(=O)c3ccccc3C)c2)c1 ?
Hep lipid drop: -2.2; MPTP block: 0.4; T cruzi inh: -1.9

How did CCOc1ccc(-n2c(C)nc3cc(C(=O)NCc4ccc5c(c4)OCO5)ccc32)cc1 do in these assays?
Redox H2O2 prof: -0.3; Hep lipid drop: -0.8; L major viab: -7.7; MPTP block: 1.2; T cruzi inh: -1.7

How did CCNC(=S)N/N=C/c1cc(C)n(-c2ccc(Cl)cc2)c1C do in these assays?
Redox H2O2 prof: 0.2; Hep lipid drop: 2.8; L major viab: 27.6; MPTP block: 1.8; T cruzi inh: -0.6

How did COc1cccc(CNC(=O)c2cccc(S(=O)(=O)N3CCN(Cc4ccccc4)CC3)c2)c1 do in these assays?
MPTP block: 1.3

How did CCc1ccc(CN(C)C(=O)CCc2nnc(COc3ccccc3)o2)cc1 do in these assays?
Redox H2O2 prof: 0.6; Hep lipid drop: -32.5; L major viab: -7.2; MPTP block: 3.9; T cruzi inh: 6.1

How did N#Cc1cccc(C#N)c1NCC1CCCO1 (stereo not drawn) do in these assays?
MPTP block: -0.2; T cruzi inh: -7.4

Results for O=C(O)C1CCCCC1C(=O)N1CC=C(c2ccccc2)CC1 (stereo not drawn) ?
Redox H2O2 prof: 3.8; Hep lipid drop: 24.5; L major viab: 60.6*; MPTP block: 73.9*; T cruzi inh: -1.3; Rh123 counter: 10.9; MPTP swell DR: >100; MPTP counter DR: >80

Results for O=C(COc1ccccc1)Nc1nc(-c2cccs2)cs1 ?
Redox H2O2 prof: 0.0; L major viab: -6.5; MPTP block: 1.7; T cruzi inh: 6.5
